Source: PubChem BioAssay
An excerpt weighted towards active compounds, which were near 3.9% of everything screened.
TAAR1 agonist = human TAAR1 agonists, primary screen, Fluo-8 calcium fluorescence, CHO RD-HGA16 cells | vehicle wells 0%, saturating PEA agonist 100% | Trace amine-associated receptor 1 (Homo sapiens), Q96RJ0 | 360,000 tested, 0.99% active | activation, % at 3 µM;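 active means activation above the mean activation of all test compounds in the run plus 3 SD, cut at about 38% in these data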
Target sequence (Q96RJ0 whole entry, looked up): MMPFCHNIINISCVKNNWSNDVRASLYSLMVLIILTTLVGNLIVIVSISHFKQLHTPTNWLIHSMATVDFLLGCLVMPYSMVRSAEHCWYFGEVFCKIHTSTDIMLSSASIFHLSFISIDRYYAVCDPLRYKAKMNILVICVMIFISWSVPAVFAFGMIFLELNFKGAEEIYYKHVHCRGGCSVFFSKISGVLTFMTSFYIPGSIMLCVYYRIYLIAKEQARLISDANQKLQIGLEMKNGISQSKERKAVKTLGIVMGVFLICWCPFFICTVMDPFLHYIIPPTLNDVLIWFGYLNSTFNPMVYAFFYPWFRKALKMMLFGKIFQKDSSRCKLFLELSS
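Benchmarks: low control DMSO, high control PEA (EC100); System: CHO RD-HGA16 cells carrying human TAAR1 plus Gα16; Detection: Fluo-8 fluorescence, 5 s baseline then 140 s kinetic read; Schedule: 17-24 h plating, Fluo-8 75 min 37 °C, 30 min RT; Read-out basis: % activation from peak over basal fluorescence ratio, DMSO-to-PEA scaled.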
TAAR1 antagonist = human TAAR1 antagonists, primary screen, Fluo-8 calcium fluorescence, CHO RD-HGA16 cells; Trace amine-associated receptor 1 (Homo sapiens), Q96RJ0; antagonist; inhibition, % at 3 µM; 360,000 tested, 1.5% active; AID 624466, 2012;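 active means inhibition above a per-plate cutoff, the mean inhibition of test compounds on that plate plus 3 SD, cut at about 49% in these data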
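Test system: RD-HGA16 CHO cells with stable hTAAR1 and Gα16 / Probe or stimulus: EC80 β-phenethylamine stimulus / Times: seeding 17-24 h prior, 75-min 37 °C, 30-min RT dye loading / Detection: Fluo-8 calcium-sensitive fluorescence / Read-out basis: % inhibition scaled between DMSO and EC80 PEA controls / Repeats: singlicate, one well per test compound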
CRFR2-BP ag = agonists of CRF-BP/CRF-R2 complex, primary screen, cell-based, HEK293, calcium dye fluorescence, uHTS | activation, % at 13.2 µM | CRF-binding protein / CRF receptor 2 complex (human) | calcium dye fluorescence (FLIPR); percent of saturating CRF peptide response | 350,000 tested, 0.46% active;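 active means activation of at least 50%, plus an integration ratio under a set limit after plate pattern correction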
CRFR2-BP antag = antagonists of CRF-BP/CRF-R2 complex, primary screen, cell-based, HEK293, calcium dye fluorescence, uHTS; 350,000 tested, 0.59% active; inhibition, % at 11.8 µM; CRF-induced calcium fluorescence;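 active means inhibition of the ligand-induced calcium signal above about 50% at the single tested concentration, limit read from the data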
TMEM16A act = TMEM16A chloride channel activators or potentiators, primary screen, cell-based, HTS; Anoctamin-1 (Mus musculus), Q8BHY3; 340,000 tested, 0.3% active; HEK293 TMEM16A/YFP-H148Q/I152L, iodide quench fluorescence; active compounds read low; AID 623877, 2012; B-score at 10 µM;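 active means fluorescence-ratio B-score plate-corrected deviation score at least 3 library SD below zero, with starting fluorescence score within 5 deviations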;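 further: channel opened by trigger with iodide after compound preincubation; score built on the fluorescence ratio of max minus min over baseline; more negative score means more quench and so TMEM16A activation or potentiation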
TMEM16A inh = TMEM16A chloride channel inhibitors, primary screen, cell-based, HTS | 310,000 tested, 1.2% active | normalized B-score (activity score, 25-100; higher = stronger inhibition) at 10 µM | Anoctamin-1 (Mus musculus), Q8BHY3 | HEK293 TMEM16A/YFP iodide influx fluorescence, ionomycin;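 active means ratio plate-corrected score three or more library SD toward inhibition, starting fluorescence score within five deviations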;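 further: score derived from kinetic fluorescence span divided by baseline fluorescence per well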
TAAR1 ag confirm = human TAAR1 agonists, retest of hits, confirmation, Fluo-8 calcium fluorescence, CHO RD-HGA16 cells; 2,400 tested, 82% active; shares compounds with TAAR1 agonist; activation, % at 3 µM; scaled: DMSO 0%, maximal phenethylamine 100%;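 active means activation above a cutoff set at the run's mean compound activation plus 3 SD, cut at about 39% in these data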
Ga16 ag counter = nonselective calcium mobilization agonists, CHO-Ga16 cells, counter-screen for hTAAR1 agonist project, cell-based, fluorescence, CHO-Ga16 parental line; Fluo-8 calcium fluorescence; normalized to maximal ATP response, DMSO zero; activation, % at 3 µM; AID 651787, 2012; shares compounds with TAAR1 agonist; 2,400 tested, 50% active;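 active means activation above the run cutoff, the mean activation over all tested wells plus 3 SD, cut at about 12% in these data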
TAAR1 desens = TAAR1 desensitization by agonist hits, confirmation, counter-screen for TAAR1 agonist project, cell-based, fluorescence, tachyphylaxis; 2,400 tested, 46% active; shares compounds with TAAR1 agonist; AID 651951, 2012; inhibition, % at 3 µM; CHO RD-HGA16 hTAAR1, Fluo-8 calcium, beta-PEA response inhibition;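 active means inhibition above the run cutoff, the mean inhibition of all test compounds plus 3 SD, cut at about 49% in these data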;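 further: beta-PEA stimulus applied at its EC80; loss of beta-PEA calcium signal after compound pretreatment read as receptor desensitization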
Ga16 antag count = inhibition of ATP-evoked calcium response in CHO-Ga16 cells, counter-screen for TAAR1 agonist project, cell-based, fluorescence. shares compounds with TAAR1 agonist. CHO-Ga16 ATP-induced calcium, Fluo-8 fluorescence. inhibition, % at 3 µM. 2,400 tested, 39% active. AID 651952, 2012;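 active means inhibition above the plate's mean compound inhibition plus 3 SD, computed per plate, cut at about 22% in these data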
Large screens that a line does not name were inactive (follow-up assays come after a bar, where shown).

CCCCC(=O)NC(=S)NNC(=O)c1ccc(OC)cc1	TAAR1 agonist 85.1, CRFR2-BP ag 85.3 | TAAR1 ag confirm 98.9 | Ga16 ag counter 81.5 | TAAR1 desens 51.5 | Ga16 antag count 44.3
Cc1ccc(Cn2c(C3CCCN3c3nc(-c4ccc(F)cc4)cs3)nc3cc(Cl)c(Cl)cc32)cc1 (stereo unspecified)	none
Cc1ccc(NS(=O)(=O)c2ccc(NC(=O)C(C)Sc3ccc(Cl)cc3)cc2)c(C)c1 (stereo unspecified)	TAAR1 agonist 51.2 | TAAR1 ag confirm inactive | Ga16 ag counter inactive | TAAR1 desens inactive | Ga16 antag count 26.0
CCN(CC)CCCN1C(=O)CSC1c1ccc([N+](=O)[O-])cc1 (stereo unspecified)	TAAR1 agonist 52 | TAAR1 ag confirm inactive | Ga16 ag counter inactive | TAAR1 desens inactive | Ga16 antag count inactive
CC(c1ccccc1C(O)c1ccccc1)N(C)C (stereo unspecified)	none
O=C(CN1C(=O)C2CC=CCC2C1=O)Nc1ccc(OC(F)(F)F)cc1 (stereo unspecified)	none (no result: TMEM16A inh)
CC(C)c1ccc(NNC(=O)C2CCC2)cc1	none
O=C(Nc1ccnn1C1CCN(Cc2cc3ccccc3[nH]2)CC1)C1CCOC1 (stereo unspecified)	TAAR1 agonist 57.5, TAAR1 antagonist 82.6 (no result: CRFR2-BP ag, CRFR2-BP antag) | TAAR1 ag confirm inactive | Ga16 ag counter 23.3 | TAAR1 desens 63.0 | Ga16 antag count 66.1
Cc1c(C(=O)OCC(=O)c2c(N)n(CC(C)C)c(=O)n(C)c2=O)oc2ccccc12	none
O=C(NC(=S)NNC(=O)[C@H]1C[C@@H]1c1ccccc1)c1cccc(F)c1	TAAR1 agonist 77.1, TMEM16A inh 100 | TAAR1 ag confirm 74.3 | Ga16 ag counter 83.0 | TAAR1 desens inactive | Ga16 antag count 29.8
CCOC(=O)Cc1nnc(NC(=O)Nc2ccccc2)s1	TAAR1 agonist 45 | TAAR1 ag confirm 67 | Ga16 ag counter inactive | TAAR1 desens inactive | Ga16 antag count inactive
Cc1ccc(NC(=O)c2ccc(S(=O)(=O)N3CCCCC3)cc2)cc1	TAAR1 agonist 47.6 | TAAR1 ag confirm inactive | Ga16 ag counter inactive | TAAR1 desens inactive | Ga16 antag count inactive
CC(=O)N1CCOc2ccc(S(=O)(=O)NCCc3ccccc3)cc21	TAAR1 agonist 56 | TAAR1 ag confirm 64 | Ga16 ag counter inactive | TAAR1 desens inactive | Ga16 antag count inactive
CN(CCc1ccccc1)C(C(=O)Nc1ccc2c(c1)OCCO2)c1ccnc2ccccc12 (stereo unspecified)	TAAR1 agonist 60.8, TAAR1 antagonist 53.0 (no result: CRFR2-BP ag, CRFR2-BP antag, TMEM16A act, TMEM16A inh) | TAAR1 ag confirm 77.8 | Ga16 ag counter inactive | TAAR1 desens inactive | Ga16 antag count inactive
CC(NS(=O)(=O)c1cccc(Cl)c1)C(=O)N(C)C1CCN(C)CC1 (stereo unspecified)	none
COc1ccc(N(C(=O)c2cnccn2)C(C(=O)NC2CCCCC2)c2ccccc2)cc1 (stereo unspecified)	none
COc1cc(-c2noc(C)c2-c2ccc(N(C)C)nc2)cc(OC)c1OC	TAAR1 agonist 96, TAAR1 antagonist 54, CRFR2-BP ag 53 | TAAR1 ag confirm 84 | Ga16 ag counter 48 | TAAR1 desens 54 | Ga16 antag count 31
COc1cc(/C=C/C(=O)OCC(=O)Nc2ccc([N+](=O)[O-])cc2)ccc1O	TAAR1 agonist 72 | TAAR1 ag confirm 77 | Ga16 ag counter 43 | TAAR1 desens 58 | Ga16 antag count 39
CCOc1ccc(S(=O)(=O)Nc2cccc(C(=O)N(C)CC(=O)Nc3cccc(OC)c3)c2)cc1	none
O=c1onc(-c2ccccc2)n1Cc1ccc([N+](=O)[O-])cc1	none (no result: TMEM16A act, TMEM16A inh)
Cc1ccc(-c2noc(CSc3nnc(-c4ccncc4)n3-c3ccc(C)cc3)n2)cc1	none
CCc1cc(C(=O)Nc2ncccc2O)sc1C	none
N/C(Cc1cccc2ccccc12)=N\OC(=O)c1ccc(Br)o1	TAAR1 agonist 91 (no result: CRFR2-BP ag, CRFR2-BP antag, TMEM16A act, TMEM16A inh) | TAAR1 ag confirm 89 | Ga16 ag counter inactive | TAAR1 desens 80 | Ga16 antag count inactive
COC(=O)N1CCCCC1c1cc(C(=O)Nc2ccc(OC)cc2C)no1 (stereo unspecified)	none (no result: CRFR2-BP ag, CRFR2-BP antag, TMEM16A act, TMEM16A inh)
CCCCC(=O)NC(=S)NNC(=O)CCc1ccccc1	TAAR1 agonist 64, CRFR2-BP ag 71 | TAAR1 ag confirm 82 | Ga16 ag counter 62 | TAAR1 desens inactive | Ga16 antag count 35
CCOC(=O)c1[nH]c(C)c(C(=O)N2CCN(c3ccc(OC)cc3)CC2)c1C	none
CN(CCc1ccccc1)C(=O)CC1C(=O)NCCN1Cc1ccccn1 (stereo unspecified)	TAAR1 agonist 63 (no result: TMEM16A act, TMEM16A inh) | TAAR1 ag confirm 71 | Ga16 ag counter inactive | TAAR1 desens 60 | Ga16 antag count inactive
CCS(=O)(=O)c1ncc(Cl)c(C(=O)Nc2ccc(S(=O)(=O)N3CCCC(C)C3)cc2)n1 (stereo unspecified)	none
O=c1cc(CN2CCC(Cc3ccccc3)CC2)nc2sccn12	none
Cc1cc(-c2nnn(CCCOC(C)(C)C)c2C)ccc1-c1cn(CCCOC(C)(C)C)nn1	none (no result: TMEM16A act, TMEM16A inh)
COc1ccc(C2CC(=O)C=C(NNS(=O)(=O)c3ccc(C)cc3)C2)cc1 (stereo unspecified)	none
COc1ccc(C2CC(=O)Oc3cc(O)cc(O)c32)cc1 (stereo unspecified)	none
O=C(O)c1ccc(-c2nc(-c3ccccc3Cl)cs2)cc1	TAAR1 agonist 49.3 | TAAR1 ag confirm inactive | Ga16 ag counter 19.4 | TAAR1 desens inactive | Ga16 antag count inactive
